Measurements reported in PubChem BioAssay.
Inconclusive results are not listed.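 Rule for the calls, unless noted: active = RAM network inhibition above 8.4% in each of two replicates, 3 SD over the compound average; inconclusive = above 8.4% inhibition in only one replicate; inactive = 8.4% inhibition or less in each replicate.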

Experiments:
[1] = OD615 S. cerevisiae growth inhibition, permissive medium, pilot counter-assay, permissive growth control for S. cerevisiae lifespan shortening project (AID 705;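 active = growth inhibition above 25% in both replicates, a cutoff set 3 SD above the mean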); conditions: OD615, 24 h, at 10 µM, hits give high values
Method in brief: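 System: Engineered DeaD yeast | Buffer or medium: SC raffinose/galactose permissive medium | Incubation: Cells pre-grown 4 h, then 24 h compound exposure, 30 °C humidified | Measured by: Absorbance (optical density) at 615 nm | Read-out: Reduction in yeast growth (OD615)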

[2] = Restrictive medium S. cerevisiae growth inhibition, OD615, pilot screen of yeast lifespan reduction project, restrictive growth control (AID 706;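 active = growth inhibition above a set limit, 3 SD over mean compound inhibition, in both replicates, cut at about 43% in these data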;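 note: modified DeaD lifespan yeast strain shifted to restrictive glucose medium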); conditions: OD615, 48 h, at 10 µM, hits give high values
Method in brief: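 Material: modified S. cerevisiae; Medium: glucose-based CSMM-D restrictive medium; Compound dosing: one concentration, 10 µM final, 0.25% DMSO; Incubation: 48 h compound exposure at 30 °C; Measured by: OD615.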

[3] = viability gain of MRP-1-high H69AR cells under doxorubicin, pilot screen, MRP-1 activator project, CellTiter-Glo, duplicate (AID 807;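 active = viability increase at or above a cutoff of the median across tested compounds plus 3 SD, cut at about 8.5% in these data, passing the limit was not always enough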;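 note: compound pretreatment 18-22 h then 72 h combined with doxorubicin; 0% = doxorubicin alone and 100% = vehicle without doxorubicin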); conditions: H69AR viability with doxorubicin, CellTiter-Glo luminescence; at 10 µM; hits give high values
[4] = growth suppression of beta-catenin knockout HCT116, pilot screen, human colon tumor cells (AID 823;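 active = cell viability at or below a set limit in both duplicate runs, the limit being the all-compound median minus 4 SD, cut at about 23% in these data, passing the limit was not always enough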;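 note: 0% = wells killed by 20 µM Hyamine and 100% = untreated DMSO cell wells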); conditions: CellTiter-Glo, 60 h, at 10 µM, hits give low values
[5] = growth suppression of PTEN-deleted HCT116, pilot screen, cell-based, HCT116 clonal line, CellTiter-Glo (AID 824;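 active = viability at or below 27.92% in each of two runs, the all-compound median minus 4 SD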;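 note: 0% = 20 µM Hyamine control and 100% = vehicle cell control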); conditions: 60 h, at 10 µM, hits give low values
[6] = inhibitors of the yeast RAM network, pilot screen, dse1pr::URA3 reporter, 5-FOA selection (AID 869;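 active = inhibition over a set limit, the all-compound mean plus 3 SD, in both replicate runs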;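 note: 0% = DMSO wells with no growth and 100% = 10 µM 1-NA-PP1 with full growth; RAM network block rescues cells from 5-FOA so hits raise OD615 growth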); conditions: S. cerevisiae dse1pr::URA3 5-FOA growth, OD615, 2 d; at 10 µM; hits give high values; strain carries analog-sensitive mutant Cbk1 kinase
[7] = RAM signaling pathway blockade in yeast – S. cerevisiae, Pdr1DBD-CYC8 efflux-inhibited sensitized strain, primary screen (AID 1298);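 note: 0% = DMSO untreated cells without growth and 100% = 10 µM 1-NA-PP1 full growth; higher means more yeast growth rescued from 5-FOA killing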; conditions: S. cerevisiae cbk1-as DSE1-URA3 strain, 5-FOA growth OD615, 2 d; at 50 µM; hits give high values

CCOC(=O)C1=C(C)NC(=O)NC1c1ccc(N(C)C)cc1 (configuration not stated)
inactive: growth inhibition [1] -12.3% | growth inhibition [2] -5.65% | viability increase [3] -2.7% | viability [4] 96.9% | viability [5] 92.9% | inhibition [6] 2.35% | RAM network inhibition [7] 5.85%

CCOC(=O)c1ccc(NC(=O)CSc2nc(C)cc(=O)[nH]2)cc1
inactive: growth inhibition [1] -7.82% | growth inhibition [2] 8.13% | viability increase [3] -1.06% | viability [4] 98.5% | viability [5] 100% | inhibition [6] -0.79% | RAM network inhibition [7] 0.78%

Cc1onc(-c2ccccc2Cl)c1C(=O)OCn1nnc2ccccc2c1=O
inactive: growth inhibition [1] -5.29% | growth inhibition [2] -2.08% | viability increase [3] -1.94% | viability [4] 84.4% | viability [5] 87.3% | inhibition [6] 2.41% | RAM network inhibition [7] 7.77%

O=C1c2ccccc2C(=O)C1c1ccncc1
inactive: growth inhibition [1] 4.93% | growth inhibition [2] -1.51% | viability increase [3] -1.88% | viability [4] 92.6% | viability [5] 91.3% | inhibition [6] 0.79% | RAM network inhibition [7] -0.62%

COCCNC(=O)CN1C(=O)CSc2cc(S(=O)(=O)N3CCCCCC3)ccc21
inactive: growth inhibition [1] -5.04% | growth inhibition [2] -4.12% | viability increase [3] -1.52% | viability [4] 98.9% | viability [5] 109% | inhibition [6] 2.73% | RAM network inhibition [7] -0.32%

Cc1c(NC(=O)C(C)N2C(=O)C3C4C=CC(C4)C3C2=O)c(=O)n(-c2ccccc2)n1C (configuration not stated)
inactive: growth inhibition [1] -8.7% | growth inhibition [2] -11.3% | viability increase [3] -0.72% | viability [4] 95.4% | viability [5] 93.2% | inhibition [6] 1.39% | RAM network inhibition [7] 2.56%

Nc1cc(=O)[nH]c(SCc2nc3ccccc3n2Cc2ccccc2)n1
inactive: growth inhibition [1] -2.77% | growth inhibition [2] 17% | viability increase [3] -0.14% | viability [4] 90.4% | viability [5] 89% | inhibition [6] 0.71% | RAM network inhibition [7] 6.17%

CCC(=O)Nc1c(C)cc(C)cc1Cl
inactive: growth inhibition [1] -12.5% | growth inhibition [2] -10.9% | viability increase [3] -0.97% | viability [4] 92.7% | viability [5] 96.4% | inhibition [6] 1.44% | RAM network inhibition [7] 0.83%

COc1ccc2c(C)cc(=O)oc2c1C
inactive: growth inhibition [1] 2.89% | growth inhibition [2] -2.73% | viability increase [3] -2.26% | viability [4] 102% | viability [5] 94.7% | inhibition [6] 1.96% | RAM network inhibition [7] 5.35%

c1coc(-c2nc(-c3ccco3)c(-c3ccco3)nc2-c2ccco2)c1
inactive: growth inhibition [1] -25.2% | growth inhibition [2] -38.9% | viability increase [3] -2.54% | viability [4] 97.6% | viability [5] 86.5% | inhibition [6] 2.14% | RAM network inhibition [7] 0.57%

CC1CN(C(=O)Nc2ccc3snnc3c2)c2ccccc21 (configuration not stated)
inactive: growth inhibition [1] -4.18% | growth inhibition [2] -6.81% | viability increase [3] -2.57% | viability [4] 82% | viability [5] 75% | inhibition [6] 2.52% | RAM network inhibition [7] 4.27%

NC(=O)CSc1nnc(-c2ccncc2)n1-c1ccc(Cl)cc1
inactive: growth inhibition [1] -5.39% | growth inhibition [2] 0.11% | viability increase [3] -1.78% | viability [4] 97.7% | viability [5] 94.1% | inhibition [6] 0.785% | RAM network inhibition [7] 1.57%

CCN(CC)c1ccc(NC(=O)CN2C(=O)CSc3ncccc32)c(C)c1
inactive: growth inhibition [1] 1.52% | growth inhibition [2] -5.94% | viability increase [3] 0.51% | viability [4] 45.2% | viability [5] 66% | inhibition [6] 1.34% | RAM network inhibition [7] 6.12%

CCC(=O)c1ccc(CCCCCC(=O)O)s1
inactive: growth inhibition [1] 4.35% | growth inhibition [2] -7.41% | viability increase [3] -0.1% | viability [4] 98.2% | viability [5] 98.7% | inhibition [6] 1.34% | RAM network inhibition [7] 3.2%

O=C(O)c1cc(Cl)c(Cl)cc1C(=O)N1CCOCC1
inactive: growth inhibition [1] -26.1% | growth inhibition [2] -13.7% | viability increase [3] -0.17% | viability [4] 94% | viability [5] 89.5% | inhibition [6] 1.38% | RAM network inhibition [7] 1.67%

CCNc1nc(C)nc2c1oc1ccccc12
inactive: growth inhibition [1] -8.28% | growth inhibition [2] -30.6% | viability increase [3] 0.92% | viability [4] 101% | viability [5] 89.5% | inhibition [6] 1.81% | RAM network inhibition [7] 3.64%

Cn1c(=O)oc2cc(S(=O)(=O)N3CCc4ccccc4C3)ccc21
inactive: growth inhibition [1] -14.7% | growth inhibition [2] -5.15% | viability increase [3] -2.36% | viability [4] 99.2% | viability [5] 91.9% | inhibition [6] 2.58% | RAM network inhibition [7] 5.77%

O=c1oc(-c2cccnc2)nc2ccccc12
inactive: growth inhibition [1] -8.07% | growth inhibition [2] -3.38% | viability increase [3] -0.21% | viability [4] 107% | viability [5] 96.1% | inhibition [6] 0.595% | RAM network inhibition [7] -0.11%

CCC(=O)N1C(C(=O)N2CCCC2)CSC1c1ccc(OC)cc1 (configuration not stated)
inactive: growth inhibition [1] -12.1% | growth inhibition [2] -12.3% | viability increase [3] -3.3% | viability [4] 96% | viability [5] 97.5% | inhibition [6] -0.035% | RAM network inhibition [7] 0.53%

Cn1c(=O)c2c(nc(N3CCCCCC3)n2CCSc2nc3ccccc3o2)n(C)c1=O
inactive: growth inhibition [1] -6.38% | growth inhibition [2] -18.4% | viability increase [3] -6.62% | viability [4] 80.4% | viability [5] 83% | inhibition [6] 1.14% | RAM network inhibition [7] 2.45%

O=C(NCc1ccccn1)Nc1cccc(Cl)c1
inactive: growth inhibition [1] -14.7% | growth inhibition [2] -9.4% | viability increase [3] -2.22% | viability [4] 97.7% | viability [5] 94.5% | inhibition [6] 0.095% | RAM network inhibition [7] 2.46%

CCCCOC(=O)Nc1nc(CC(=O)OCC)cs1
inactive: growth inhibition [1] -1.73% | growth inhibition [2] -4.89% | viability increase [3] 1.05% | viability [4] 92.2% | viability [5] 95.7% | inhibition [6] -0.45% | RAM network inhibition [7] 1.89%

CN(C)CCNC(=O)c1ccc(CS(=O)(=O)c2c(Cl)cccc2Cl)o1
inactive: growth inhibition [1] -2.3% | growth inhibition [2] -9.77% | viability increase [3] -1.24% | viability [4] 99.2% | viability [5] 97.6% | inhibition [6] 2.96% | RAM network inhibition [7] -1.13%

C/C=C/Cn1c(N(C)Cc2ccccc2)nc2c1c(=O)[nH]c(=O)n2C
inactive: growth inhibition [1] -17.4% | growth inhibition [2] -23.1% | viability increase [3] 0.04% | viability [4] 102% | viability [5] 87.6% | inhibition [6] 0.445% | RAM network inhibition [7] 3.49%

COc1ccc(CCNC(=O)CCNS(=O)(=O)c2cccc3nsnc23)cc1OC
inactive: growth inhibition [1] -2.13% | growth inhibition [2] -8.7% | viability increase [3] -4.88% | viability [4] 86.5% | viability [5] 97.2% | inhibition [6] 0.305% | RAM network inhibition [7] 1.25%

COc1cc(NC(=O)Cc2ccccc2)cc(OC)c1
inactive: growth inhibition [1] -1.66% | growth inhibition [2] -4.67% | viability increase [3] -2.51% | viability [4] 107% | viability [5] 96.7% | inhibition [6] 1.11% | RAM network inhibition [7] 0.25%

O=C(NCCN1CCCCCC1)C1CCC(CNS(=O)(=O)c2cccc3cccnc23)CC1 (configuration not stated)
inactive: growth inhibition [1] -8.39% | growth inhibition [2] -3.45% | viability increase [3] -3.58% | viability [4] 90.7% | viability [5] 93.8% | inhibition [6] 1.59% | RAM network inhibition [7] 10%

CC(=O)Nc1ccc(OC/C=C(\C)Cl)cc1
inactive: growth inhibition [1] -16.6% | growth inhibition [2] -7.54% | viability increase [3] -1.2% | viability [4] 101% | viability [5] 101% | inhibition [6] 0.895% | RAM network inhibition [7] 2.95%

Cc1cccc(NC(=O)CN2CCN(CC(=O)Nc3cccc(C)c3)CC2)c1
inactive: growth inhibition [1] -14.3% | growth inhibition [2] -10% | viability increase [3] -4.48% | viability [4] 90.1% | viability [5] 98% | inhibition [6] 0.165% | RAM network inhibition [7] 2.17%

O=C1CCCCC(=O)N(c2ccccc2)c2ccccc21
inactive: growth inhibition [1] -9.64% | growth inhibition [2] -15% | viability increase [3] -3.3% | viability [4] 95.9% | viability [5] 95.6% | inhibition [6] 1.74% | RAM network inhibition [7] 5.34%

C=CCSc1nnc(Cn2c(=O)sc3ccccc32)n1C
inactive: growth inhibition [1] -5.41% | growth inhibition [2] -8.71% | viability increase [3] -0.84% | viability [4] 108% | viability [5] 104% | inhibition [6] -0.685% | RAM network inhibition [7] 0.31%

COc1cc(NC(=O)CCCC(=O)OCC(F)(F)C(F)F)nc(OC)n1
inactive: growth inhibition [1] -5.42% | growth inhibition [2] -21.7% | viability increase [3] -0.22% | viability [4] 102% | viability [5] 98.9% | inhibition [6] 1.37% | RAM network inhibition [7] 0.92%

O=C(Cn1cc2c(n1)CCCC2)N1CCOCC1
inactive: growth inhibition [1] -13.2% | growth inhibition [2] -4.99% | viability increase [3] -0.03% | viability [4] 99.4% | viability [5] 108% | inhibition [6] 0.095% | RAM network inhibition [7] 6.94%

COc1ccc(S(=O)(=O)N2CCC(C(=O)NCCC3=CCCCC3)CC2)cc1OC
inactive: growth inhibition [1] -5.45% | growth inhibition [2] -0.575% | viability increase [3] -0.8% | viability [4] 96.2% | viability [5] 96.9% | inhibition [6] 1.67% | RAM network inhibition [7] 4.24%

CCOCCCNC(=O)c1cn(CC(C)C)c(=O)c2cc(OC)c(OC)cc12
inactive: growth inhibition [1] -22.4% | growth inhibition [2] -25.7% | viability increase [3] -2.7% | viability [4] 98.5% | viability [5] 97.9% | inhibition [6] 0.375% | RAM network inhibition [7] 4.93%

CC(=NCCN1CCOCC1)C1=C(O)c2ccccc2C1=O
inactive: growth inhibition [1] -5.16% | growth inhibition [2] -12.6% | viability increase [3] -1.7% | viability [4] 103% | viability [5] 100% | inhibition [6] 1.3% | RAM network inhibition [7] -0.73%
